# Laboratory results taken from ChEMBL document CHEMBL1145471, “Small molecule regulators of autophagy identified by an image-based high-throughput screen” (Proc Natl Acad Sci U S A, 2007).
# Experiments:
# Type in all cases: functional
# H4 [1] = assay: Increase in light chain 3-GFP+ autophagosome vesicle number per cell in human H4 cells at 4.5 uM after 24 hrs by high throughput fluorescence microscopy relative to control
# Method in brief: (§1)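 H4 cells stably expressing LC3-GFP were grown in DMEM with 10% FBS and 2 mM L-glutamine at 37°C, 5% CO2. They were exposed to each compound for 24 h, with DMSO as negative and rapamycin as positive control. Cells were then fixed in 4% paraformaldehyde and stained with 3 μg/ml DAPI. High-throughput fluorescence imaging scored LC3-GFP spot number, size and intensity, expressed relative to DMSO. Mean ± SD of triplicates; experiments repeated three times.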
# H4 [2] = assay: Increase in light chain 3-GFP+ autophagosome vesicle intensity per cell in human H4 cells at 4.5 uM after 24 hrs by high throughput fluorescence microscopy relative to control; method in brief: as §1
# H4 [3] = assay: Induction of light chain 3-GFP level in human H4 cells at 4.5 uM after 24 hrs by high throughput fluorescence microscopy relative to control
# Method in brief: (§2)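 H4 cells stably expressing LC3-GFP, grown in DMEM with 10% FBS, penicillin/streptomycin and 2 mM L-glutamine at 37°C, 5% CO2. Cells were seeded in 96-well plates and exposed to library compounds at 3–12 μM for 24 h, then fixed in 4% paraformaldehyde and stained with 3 μg/ml DAPI. LC3-GFP spot number, size and intensity were measured by high-throughput fluorescence microscopy and expressed relative to DMSO. Triplicates, mean ± SD.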
# H4 [4] = assay: Increase in light chain 3-GFP+ autophagosome vesicle area per cell in human H4 cells at 4.5 uM after 24 hrs by high throughput fluorescence microscopy relative to control
# Method in brief: (§3)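 H4 cells stably expressing LC3-GFP, seeded in 96-well plates and exposed to compound for 24 h; screening concentrations were 3–12 μM, with rapamycin 0.22 μM and bafilomycin A1 0.40 μM. Cells fixed in 4% paraformaldehyde and stained with 3 μg/ml DAPI. Number, size and intensity of LC3-GFP spots measured by high-throughput fluorescence microscopy and expressed as percent of DMSO-treated wells. Rapamycin was the positive control. Triplicate wells, mean ± SD; experiments repeated three times.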
# H4 [5] = assay: Increase in light chain 3-GFP+ autophagosome vesicle number per cell in human H4 cells at 6.5 uM after 24 hrs by high throughput fluorescence microscopy relative to control
# Method in brief: (§4)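 H4 cells stably expressing LC3-GFP, kept in DMEM/10% FBS at 37°C, 5% CO2, were seeded in 96-well plates and exposed to compound for 24 h. Cells were then fixed in 4% paraformaldehyde and stained with 3 μg/ml DAPI. Automated fluorescence microscopy scored the number, size and intensity of LC3-GFP spots. Values are percent of DMSO wells, in triplicate, mean ± SD. Rapamycin served as positive control.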
# H4 [6] = assay: Increase in long-lived protein degradation in human H4 cells after 4 hrs relative to control; design: concentration or dose not given beside the values
# H4 [7] = assay: Increase in long-lived protein degradation in human H4 cells after 1 hr relative to control; design: concentration or dose not given beside the values
# H4 [8] = assay: Increase in long-lived protein degradation in human H4 cells after 24 hrs relative to control; design: concentration or dose not given beside the values
# H4 [9] = assay: Decrease in FYVE-RFP+ vesicle intensity per cell in human H4 cells after 2 hrs relative to control; design: concentration or dose not given beside the values
# Method in brief: (§5)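 H4 cells stably expressing FYVE-RFP (H4-FYVE), grown in DMEM with 10% FBS, penicillin/streptomycin and 2 mM L-glutamine at 37°C, 5% CO2, seeded in 96-well plates and exposed to compound. Fixed in 4% paraformaldehyde, nuclei stained with 3 μg/ml DAPI, FYVE-RFP+ vesicles quantified by high-throughput fluorescence microscopy against DMSO control. Triplicate wells, mean ± SD.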
# H4 [10] = assay: Increase in light chain 3-GFP+ autophagosome vesicle intensity per cell in human H4 cells at 6.5 uM after 24 hrs by high throughput fluorescence microscopy relative to control
# Method in brief: (§6)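 H4 cells stably expressing LC3-GFP, seeded in 96-well plates and exposed to compound for 24 h; fixed in 4% paraformaldehyde, nuclei stained with 3 μg/ml DAPI. Automated fluorescence microscopy scored number, size and intensity of LC3-GFP spots; values expressed relative to DMSO-treated wells, rapamycin positive control. Triplicate wells, mean ± SD; experiments repeated three times.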
# H4 [11] = assay: Decrease in FYVE-RFP+ vesicle intensity per cell in human H4 cells after 8 hrs relative to control; design: concentration or dose not given beside the values; method in brief: as §5
# H4 [12] = assay: Increase in light chain 3-GFP+ autophagosome vesicle area per cell in human H4 cells at 6.5 uM after 24 hrs by high throughput fluorescence microscopy relative to control; method in brief: as §6
# H4 [13] = assay: Decrease in FYVE-RFP+ vesicle intensity per cell in human H4 cells after 4 hrs relative to control; design: concentration or dose not given beside the values; method in brief: as §5
# H4 [14] = assay: Induction of light chain 3-GFP level in human H4 cells at 6.5 uM after 24 hrs by high throughput fluorescence microscopy relative to control; method in brief: as §4
# H4 [15] = assay: Increase in long-lived protein degradation in human H4 cells after 2 hrs relative to control; design: concentration or dose not given beside the values
# H4 [16] = assay: Increase in light chain 3-GFP+ autophagosome vesicle area per cell in human H4 cells at 4.3 uM after 24 hrs by high throughput fluorescence microscopy relative to control; method in brief: as §3
# H4 [17] = assay: Increase in light chain 3-GFP+ autophagosome vesicle number per cell in human H4 cells at 4.3 uM after 24 hrs by high throughput fluorescence microscopy relative to control; method in brief: as §1
# H4 [18] = assay: Induction of light chain 3-GFP level in human H4 cells at 4.3 uM after 24 hrs by high throughput fluorescence microscopy relative to control; method in brief: as §2
# H4 [19] = assay: Increase in light chain 3-GFP+ autophagosome vesicle intensity per cell in human H4 cells at 4.3 uM after 24 hrs by high throughput fluorescence microscopy relative to control; method in brief: as §1
# H4 [20] = assay: Induction of light chain 3-GFP level in human H4 cells at 6.1 uM after 24 hrs by high throughput fluorescence microscopy relative to control; method in brief: as §4
# H4 [21] = assay: Increase in light chain 3-GFP+ autophagosome vesicle area per cell in human H4 cells at 3.8 uM after 24 hrs by high throughput fluorescence microscopy relative to control; method in brief: as §6
# H4 [22] = assay: Increase in light chain 3-GFP+ autophagosome vesicle number per cell in human H4 cells at 6.1 uM after 24 hrs by high throughput fluorescence microscopy relative to control; method in brief: as §4
# H4 [23] = assay: Increase in light chain 3-GFP+ autophagosome vesicle intensity per cell in human H4 cells at 6.1 uM after 24 hrs by high throughput fluorescence microscopy relative to control; method in brief: as §6
# H4 [24] = assay: Increase in light chain 3-GFP+ autophagosome vesicle number per cell in human H4 cells at 6.3 uM after 24 hrs by high throughput fluorescence microscopy relative to control; method in brief: as §4
# H4 [25] = assay: Induction of light chain 3-GFP level in human H4 cells at 6.3 uM after 24 hrs by high throughput fluorescence microscopy relative to control; method in brief: as §4
# H4 [26] = assay: Increase in light chain 3-GFP+ autophagosome vesicle area per cell in human H4 cells at 6.3 uM after 24 hrs by high throughput fluorescence microscopy relative to control; method in brief: as §6
# H4 [27] = assay: Increase in light chain 3-GFP+ autophagosome vesicle intensity per cell in human H4 cells at 6.3 uM after 24 hrs by high throughput fluorescence microscopy relative to control; method in brief: as §6
structure (smiles),measurement,setting,value
Cn1cc(C2=C(c3cn(CCCSC(=N)N)c4ccccc34)C(=O)NC2=O)c2ccccc21 [BISINDOLYLMALEIMIDE IX],Activity,H4 [1],190.07%
same,Activity,H4 [2],240.67%
same,Activity,H4 [3],50.58%
same,Activity,H4 [4],190.1%
COc1ccc2c(c[n+](C)c3c4cc5c(cc4ccc23)OCO5)c1OC.[Cl-] [CHELERYTHRINE CHLORIDE],Activity,H4 [5],195.46%
same,Activity,H4 [6],108.72%
same,Activity,H4 [7],101.43%
same,Activity,H4 [8],106.48%
same,Activity,H4 [9],30.83%
same,Activity,H4 [10],213.88%
same,Activity,H4 [11],33.84%
same,Activity,H4 [12],229.91%
same,Activity,H4 [13],22.01%
same,Activity,H4 [14],110.26%
same,Activity,H4 [15],100.4%
COc1cc([C@@H]2c3cc4c(cc3[C@@H](O[C@@H]3O[C@@H]5CO[C@@H](C)O[C@H]5[C@H](O)[C@H]3O)[C@H]3COC(=O)[C@H]23)OCO4)cc(OC)c1O [ETOPOSIDE],Activity,H4 [16],306.93%
same,Activity,H4 [17],275.6%
same,Activity,H4 [18],48.17%
same,Activity,H4 [19],335.9%
CN(C)CCCn1cc(C2=C(c3c[nH]c4ccccc34)C(=O)NC2=O)c2ccccc21 [GF-109203],Activity,H4 [20],47.77%
same,Activity,H4 [21],208.08%
same,Activity,H4 [22],198.94%
same,Activity,H4 [23],211.81%
C/C1=C/C(=O)O[C@@H]2C[C@@H](CC[C@H](C)/C=C\CC1)O[C@@](O)([C@@H]1CSC(=O)N1)C2 [LATRUNCULIN B],Activity,H4 [24],263.28%
same,Activity,H4 [25],27.55%
same,Activity,H4 [26],334.83%
same,Activity,H4 [27],723.64%
C=CCNC1=C2C[C@@H](C)C[C@H](OC)[C@H](O)[C@@H](C)/C=C(\C)[C@H](OC(N)=O)[C@@H](OC)/C=C\C=C(/C)C(=O)NC(=CC1=O)C2=O [TANESPIMYCIN],Activity,H4 [16],364.98%
same,Activity,H4 [17],293.36%
same,Activity,H4 [18],66.89%
same,Activity,H4 [19],385.49%
